Experiments:
Type in all cases: functional
NCI/ADR-RES = assay: Anticancer activity against human NCI/ADR-RES cells after 48 hrs by sulforhodamine B assay
Procedure, shortened: (§1)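 NCI 60-cell-line anticancer screen. Each compound is tested at a minimum of five concentrations in 10-fold dilutions with 48 h drug exposure. Cell viability/growth is estimated by sulforhodamine B protein staining. GI50 is the log10 molar concentration giving 50% growth inhibition, read from the dose-response curves and mean graphs of the NCI data screening report. TGI was taken from double screens.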

U-251 = assay: Anticancer activity against human U251 cells after 48 hrs by sulforhodamine B assay; details: U-251, 48 h
Procedure, shortened: (§2)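 Tested in the NCI 60-human-tumour-cell-line screen. Compounds were applied at a minimum of five concentrations in 10-fold dilutions with 48 h exposure. Cell growth was estimated by sulforhodamine B protein staining. GI50 (log10 of molar concentration giving 50% growth inhibition) and TGI were read from the data sheets, dose-response curves and mean graphs. Some cell lines were screened twice.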

UACC-257 = assay: Anticancer activity against human UACC257 cells after 48 hrs by sulforhodamine B assay; details: UACC-257, 48 h; procedure, shortened: as §2
T47D = assay: Anticancer activity against human T47D cells after 48 hrs by sulforhodamine B assay; procedure, shortened: as §2
HOP-92 = assay: Anticancer activity against human HOP92 cells after 48 hrs by sulforhodamine B assay; details: HOP-92, 48 h; procedure, shortened: as §1
CAKI-1 = assay: Anticancer activity against human Caki1 cells after 48 hrs by sulforhodamine B assay; details: CAKI-1, 48 h; procedure, shortened: as §1
UACC-62 = assay: Anticancer activity against human UACC62 cells after 48 hrs by sulforhodamine B assay; details: UACC-62, 48 h; procedure, shortened: as §2
KM12 = assay: Anticancer activity against human KM12 cells after 48 hrs by sulforhodamine B assay; details: KM12, 48 h; procedure, shortened: as §1
MDA-MB-231 = assay: Anticancer activity against human MDA-MB-231 cells after 48 hrs by sulforhodamine B assay; details: MDA-MB-231, 48 h; procedure, shortened: as §1
OVCAR-5 = assay: Anticancer activity against human OVCAR5 cells after 48 hrs by sulforhodamine B assay; details: OVCAR-5, 48 h; procedure, shortened: as §1
SF-539 = assay: Anticancer activity against human SF539 cells after 48 hrs by sulforhodamine B assay; details: SF-539, 48 h; procedure, shortened: as §1
A498 = assay: Anticancer activity against human A498 cells after 48 hrs by sulforhodamine B assay; details: A498, 48 h; procedure, shortened: as §1
MDA-N = assay: Anticancer activity against human MDA-N cells after 48 hrs by sulforhodamine B assay; procedure, shortened: as §1
SK-MEL-5 = assay: Anticancer activity against human SK-MEL-5 cells after 48 hrs by sulforhodamine B assay; details: SK-MEL-5, 48 h; procedure, shortened: as §1
CCRF-CEM = assay: Anticancer activity against human CCRF-CEM cells after 48 hrs by sulforhodamine B assay; procedure, shortened: as §1
NCI-H226 = assay: Anticancer activity against human NCI-H226 cells after 48 hrs by sulforhodamine B assay; details: NCI-H226, 48 h; procedure, shortened: as §1
HT-29 = assay: Anticancer activity against human HT-29 cells after 48 hrs by sulforhodamine B assay; details: HT-29, 48 h; procedure, shortened: as §1
A549 = assay: Anticancer activity against human A549 cells after 48 hrs by sulforhodamine B assay; details: A549, 48 h; procedure, shortened: as §1
IGROV-1 = assay: Anticancer activity against human IGROV1 cells after 48 hrs by sulforhodamine B assay; details: IGROV-1, 48 h; procedure, shortened: as §1
SK-MEL-2 = assay: Anticancer activity against human SK-MEL-2 cells after 48 hrs by sulforhodamine B assay; details: SK-MEL-2, 48 h; procedure, shortened: as §1
MCF7 = assay: Anticancer activity against human MCF7 cells after 48 hrs by sulforhodamine B assay; details: MCF7, 48 h; procedure, shortened: as §1
SK-OV-3 = assay: Anticancer activity against human SKOV3 cells after 48 hrs by sulforhodamine B assay; details: SK-OV-3, 48 h; procedure, shortened: as §1
SN12C = assay: Anticancer activity against human SN12C cells after 48 hrs by sulforhodamine B assay; procedure, shortened: as §1
NCI-H322M = assay: Anticancer activity against human NCI-H322M cells after 48 hrs by sulforhodamine B assay; procedure, shortened: as §1
SF-268 = assay: Anticancer activity against human SF268 cells after 48 hrs by sulforhodamine B assay; details: SF-268, 48 h; procedure, shortened: as §1
SK-MEL-28 = assay: Anticancer activity against human SK-MEL-28 cells after 48 hrs by sulforhodamine B assay; details: SK-MEL-28, 48 h; procedure, shortened: as §1
DU-145 = assay: Anticancer activity against human DU145 cells after 48 hrs by sulforhodamine B assay; details: DU-145, 48 h; procedure, shortened: as §1
HCC 2998 = assay: Anticancer activity against human HCC2998 cells after 48 hrs by sulforhodamine B assay; details: HCC 2998, 48 h; procedure, shortened: as §1
UO-31 = assay: Anticancer activity against human UO31 cells after 48 hrs by sulforhodamine B assay; details: UO-31, 48 h; procedure, shortened: as §2
RXF 393 = assay: Anticancer activity against human RXF393 cells after 48 hrs by sulforhodamine B assay; details: RXF 393, 48 h; procedure, shortened: as §1
TK-10 = assay: Anticancer activity against human TK10 cells after 48 hrs by sulforhodamine B assay; details: TK-10, 48 h; procedure, shortened: as §2
LOX IMVI = assay: Anticancer activity against human LOXIMVI cells after 48 hrs by sulforhodamine B assay; procedure, shortened: as §1
SNB-75 = assay: Anticancer activity against human SNB75 cells after 48 hrs by sulforhodamine B assay; details: SNB-75, 48 h; procedure, shortened: as §2
OVCAR-3 = assay: Anticancer activity against human OVCAR-3 cells after 48 hrs by sulforhodamine B assay; details: OVCAR-3, 48 h; procedure, shortened: as §1
SNB-19 = assay: Anticancer activity against human SNB19 cells after 48 hrs by sulforhodamine B assay; details: SNB-19, 48 h; procedure, shortened: as §1
SF-295 = assay: Anticancer activity against human SF295 cells after 48 hrs by sulforhodamine B assay; details: SF-295, 48 h; procedure, shortened: as §1
OVCAR-4 = assay: Anticancer activity against human OVCAR4 cells after 48 hrs by sulforhodamine B assay; details: OVCAR-4, 48 h; procedure, shortened: as §1
PC-3 = assay: Anticancer activity against human PC3 cells after 48 hrs by sulforhodamine B assay; details: PC-3, 48 h; procedure, shortened: as §1
SR = assay: Anticancer activity against human SR cells after 48 hrs by sulforhodamine B assay; procedure, shortened: as §2
[1] = Anticancer activity against human Hs 578T cells after 48 hrs by sulforhodamine B assay; procedure, shortened: as §1
HL-60 = assay: Anticancer activity against human HL-60(TB) cells after 48 hrs by sulforhodamine B assay; details: HL-60, 48 h
Procedure, shortened: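 NCI 60-cell-line anticancer screen. Drugs tested at a minimum of five concentrations at 10-fold dilutions with 48 h exposure. Cell growth estimated by sulforhodamine B protein assay. GI50 is log10 of the molar concentration giving 50% growth inhibition, read from the screening data sheet, dose-response curves and mean graphs.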

OVCAR-8 = assay: Anticancer activity against human OVCAR8 cells after 48 hrs by sulforhodamine B assay; details: OVCAR-8, 48 h; procedure, shortened: as §1
NCI-H23 = assay: Anticancer activity against human NCI-H23 cells after 48 hrs by sulforhodamine B assay; details: NCI-H23, 48 h; procedure, shortened: as §1
K562 = assay: Anticancer activity against human K562 cells after 48 hrs by sulforhodamine B assay; details: K562, 48 h; procedure, shortened: as §1
BT-549 = assay: Anticancer activity against human BT549 cells after 48 hrs by sulforhodamine B assay; details: BT-549, 48 h; procedure, shortened: as §1
SW-620 = assay: Anticancer activity against human SW620 cells after 48 hrs by sulforhodamine B assay; details: SW-620, 48 h; procedure, shortened: as §2
ACHN = assay: Anticancer activity against human ACHN cells after 48 hrs by sulforhodamine B assay; procedure, shortened: as §1
NCI-H522 = assay: Anticancer activity against human NCI-H522 cells after 48 hrs by sulforhodamine B assay; details: NCI-H522, 48 h; procedure, shortened: as §1
Malme-3M = assay: Anticancer activity against human MALME-3M cells after 48 hrs by sulforhodamine B assay; procedure, shortened: as §1
HOP-62 = assay: Anticancer activity against human HOP62 cells after 48 hrs by sulforhodamine B assay; details: HOP-62, 48 h; procedure, shortened: as §1
[2] = Anticancer activity against human […] cells after 48 hrs by sulforhodamine B assay; procedure, shortened: as §1
MOLT-4 = assay: Anticancer activity against human MOLT4 cells after 48 hrs by sulforhodamine B assay; details: MOLT-4, 48 h; procedure, shortened: as §1
MDA-MB-435 = assay: Anticancer activity against human MDA-MB-435 cells after 48 hrs by sulforhodamine B assay; details: MDA-MB-435, 48 h; procedure, shortened: as §1
NCI-H460 = assay: Anticancer activity against human NCI-H460 cells after 48 hrs by sulforhodamine B assay; details: NCI-H460, 48 h; procedure, shortened: as §1
HCT-15 = assay: Anticancer activity against human HCT15 cells after 48 hrs by sulforhodamine B assay; details: HCT-15, 48 h; procedure, shortened: as §1
EKVX = assay: Anticancer activity against human EKVX cells after 48 hrs by sulforhodamine B assay; procedure, shortened: as §1
786-0 = assay: Anticancer activity against human 786-0 cells after 48 hrs by sulforhodamine B assay; details: 786-0, 48 h; procedure, shortened: as §1
M14 = assay: Anticancer activity against human M14 cells after 48 hrs by sulforhodamine B assay; details: M14, 48 h; procedure, shortened: as §1
HCT-116 = assay: Anticancer activity against human HCT116 cells after 48 hrs by sulforhodamine B assay; details: HCT-116, 48 h; procedure, shortened: as §1
COLO 205 = assay: Anticancer activity against human COLO205 cells after 48 hrs by sulforhodamine B assay; details: COLO 205, 48 h; procedure, shortened: as §1

What does the source list for `O=c1[nH]c(=O)n([C@H]2C[C@H](O)[C@@H](CO)O2)cc1F` [FLOXURIDINE]?
GI50 (NCI/ADR-RES): 1260 nM; GI50 (U-251): 126 nM; GI50 (UACC-257): 3.16 µM; GI50 (T47D): 1260 nM; GI50 (HOP-92): 794 nM; GI50 (CAKI-1): 31.6 nM; GI50 (UACC-62): 39.8 nM; GI50 (KM12): 6.31 µM; GI50 (MDA-MB-231): 3.98 µM; GI50 (OVCAR-5): 6.31 µM; GI50 (SF-539): 3.98 nM; GI50 (A498): 1260 nM; GI50 (MDA-N): 1260 nM; GI50 (SK-MEL-5): 200 nM; GI50 (CCRF-CEM): 6.31 nM; GI50 (NCI-H226): 10 µM; GI50 (HT-29): 2510 nM; GI50 (A549): 12.6 nM; GI50 (IGROV-1): 2510 nM; GI50 (SK-MEL-2): 10 µM; GI50 (MCF7): 6.31 nM; GI50 (SK-OV-3): 2000 nM; GI50 (SN12C): 200 nM; GI50 (NCI-H322M): 501 nM; GI50 (SF-268): 12.6 nM; GI50 (SK-MEL-28): 2000 nM; GI50 (DU-145): 251 nM; GI50 (HCC 2998): 1 nM; GI50 (UO-31): 126 nM; GI50 (RXF 393): 3.98 µM; GI50 (TK-10): 5.01 µM; GI50 (LOX IMVI): 25.1 nM; GI50 (SNB-75): 200 nM; GI50 (OVCAR-3): 2510 nM; GI50 (SNB-19): 2000 nM; GI50 (SF-295): 39.8 nM; GI50 (OVCAR-4): 10 µM; GI50 (PC-3): 316 nM; GI50 (SR): 12.6 nM; GI50 [1]: 3.98 µM; GI50 (HL-60): 200 nM; GI50 (OVCAR-8): 126 nM; GI50 (NCI-H23): 501 nM; GI50 (K562): 794 nM; GI50 (BT-549): 1000 nM; GI50 (SW-620): 10 µM; GI50 (ACHN): 31.6 nM; GI50 (NCI-H522): 2510 nM; GI50 (Malme-3M): 7.94 µM; GI50 (HOP-62): 25.1 nM; GI50 [2]: 794 nM; GI50 (MOLT-4): 39.8 nM; GI50 (MDA-MB-435): 3.16 µM; GI50 (NCI-H460): 2 nM; GI50 (HCT-15): 2000 nM; GI50 (EKVX): 10 µM; GI50 (786-0): 100 nM; GI50 (M14): 158 nM; GI50 (HCT-116): 126 nM; GI50 (COLO 205): 1580 nM
